Test results from ChEMBL document CHEMBL4043283, “Discovery and Preclinical Development of IIIM-290, an Orally Active Potent Cyclin-Dependent Kinase Inhibitor” (J Med Chem, 2018).
Values after ≈ are worked out from the molar mass of the structure shown. Active and inactive are the calls of the source. The rule behind the calls is not given here.

Columns and labels:
[1] = n-octanol-PBS distribution co-efficient, log D of compound at pH 7.4 by shake flask method; assay type: physicochemical
A-431 = test: Growth inhibition of human A431 cells after 48 hrs by MTT assay; assay type: functional; conditions: A-431, 48 h
Procedure, shortened: (§1)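 Cancer cell lines sourced from the National Cancer Institute (USA). Cells kept in appropriate growth medium at 37 °C, 95% humidity, 5% CO2. Antiproliferation read by tetrazolium (MTT) assay. GI50 values were determined only for compounds selected after an initial single-concentration screen.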

[2] = Chemical stability of compound in phosphate buffer at pH 4 assessed as parent compound remaining at 120 ug/ml after 24 hrs by HPLC method; assay type: physicochemical; conditions: read-out: Stability
[3] = Chemical stability of compound in phosphate buffered saline at pH 6.8 assessed as parent compound remaining at 120 ug/ml after 24 hrs by HPLC method; assay type: physicochemical; conditions: read-out: Stability
PANC-1 = test: Growth inhibition of human PANC1 cells after 48 hrs by MTT assay; assay type: functional; conditions: PANC-1, 48 h; procedure, shortened: as §1
[4] = AUC (0 to infinity) in BALB/c mouse at 1 mg/kg, iv by LC-MS/MS analysis; assay type: ADME, organism-based; parameters: dose 1 mg/kg, route intravenous, time infinity; conditions: in vivo
Ehrlich = test: Antitumor activity against Swiss mouse EAC allografted in Swiss albino mouse assessed as tumor growth inhibition at 100 mg/kg, po administered for 9 day measured on day 13 relative to control; assay type: functional; conditions: read-out: TGI
MDA-MB-468 = test: Growth inhibition of human MDA-MB-468 cells after 48 hrs by MTT assay; assay type: functional; conditions: MDA-MB-468, 48 h; procedure, shortened: as §1
[5] = biological target: Cyclin-dependent kinase 5/CDK5 activator 1 (Homo sapiens, UniProt Q00535); test: Inhibition of CDK5/cyclin p35 (unknown origin) after 30 mins in presence of [33P]-gamma-ATP by filter binding assay; assay type: protein-complex assay
PBL = test: Genotoxicity in human PBL at 0.125 to 2 ug/ml in presence of cytokinesis blocking agent cytochalasin B and liver S9 fraction by micronucleus test; assay type: toxicity, cell-based
Lung = test: Drug uptake in BALB/c mouse lung at 30 mg/kg, po after 8 hrs; assay type: ADME, organism-based; conditions: in vivo
Mus musculus [6] = test: Toxicity in CD1 nude mouse xenografted with human MIAPaCa2 cells assessed as change in body weight at 25 to 50 mg/kg, po qd administered on day 10 to 25 post tumor inoculation; assay type: organism-based; conditions: in vivo
Mus musculus [7] = test: Toxicity in CD1 nude mouse xenografted with human MIAPaCa2 cells assessed as mortality at 50 mg/kg, po qd administered on day 10 to 25 post tumor inoculation; assay type: organism-based; conditions: in vivo
[8] = Tmax in BALB/c mouse at 3 mg/kg, po by LC-MS/MS analysis; assay type: ADME, organism-based; conditions: in vivo
Liver [9] = test: Intrinsic clearance in dog liver S9 fraction assessed per mg of protein preincubated for 5 mins followed by NADPH addition measured after 30 mins by LC-MS/MS analysis; assay type: ADME, tissue-based, Canis lupus familiaris; conditions: s9, 0.5 h
Procedure, shortened: (§2)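 Intrinsic clearance obtained from substrate disappearance over time, reported per mg protein (microsomes, S9) or per 10^6 cells (hepatocytes).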

[10] = Half life in Sprague-Dawley rat at 10 mg/kg, po by LC-MS/MS analysis; assay type: ADME, organism-based; conditions: in vivo
HL-60 = test: Growth inhibition of human HL60 cells after 48 hrs by MTT assay; assay type: functional; conditions: HL-60, 48 h; procedure, shortened: as §1
[11] = Tmax in Sprague-Dawley rat at 10 mg/kg, po by LC-MS/MS analysis; assay type: ADME, organism-based; conditions: in vivo
Cytochrome P450 2D6 = Cytochrome P450 2D6 (Homo sapiens, UniProt P10635); test: Time-dependent inhibition of human CYP2D6 at 2 uM using fluorogenic substrate by fluorometric method; assay type: ADME
[12] = Ratio of Cmax in BALB/c mouse at 30 mg/kg, po to GI50 for human MIAPaCa2 cells
[13] = Growth inhibition of human NCI-H322 cells after 48 hrs by MTT assay; assay type: functional; conditions: NCI-H322, 48 h; procedure, shortened: as §1
[14] = Half life in mouse hepatocytes at 3 uM after 180 mins by LC-MS/MS analysis; assay type: ADME, cell-based, Hepatocyte
MIA PaCa-2 [15] = test: Antitumor activity against human MIAPaCa2 cells xenografted in CD1 nude mouse assessed as tumor growth inhibition at 25 mg/kg, po qd administered on day 10 to 25 post tumor inoculation; assay type: functional, organism-based
[16] = Cmax in Sprague-Dawley rat at 30 mg/kg, po by LC-MS/MS analysis; assay type: ADME, organism-based; parameters: dose 30 mg/kg, route oral; conditions: in vivo
[17] = Half life in human hepatocytes at 3 uM after 180 mins by LC-MS/MS analysis; assay type: ADME, cell-based, Hepatocyte
[18] = Growth inhibition of mouse adenocarcinoma cells after 48 hrs by MTT assay; assay type: functional; conditions: Adenocarcinoma cell
[19] = Intrinsic clearance in dog hepatocytes assessed per million cells at 3 uM after 180 mins by LC-MS/MS analysis; assay type: ADME, cell-based, Canis lupus familiaris, Hepatocyte; conditions: read-out: CLH; procedure, shortened: as §2
Cytochrome P450 2C9 = Cytochrome P450 2C9 (Homo sapiens, UniProt P11712); test: Time-dependent inhibition of human CYP2C9 at 2 uM using fluorogenic substrate by fluorometric method; assay type: ADME
[20] = biological target: Receptor tyrosine-protein kinase erbB-3 (Homo sapiens) (UniProt P21860); test: Inhibition of partial length wild type human ERBB3 expressed in mammalian expression system at 0.5 uM by KINOMEscan method relative to control
Procedure, shortened: (§3)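 Competition binding screen (KINOMEscan) at 0.5 μM; primary binding read out as % of control, lower values indicating stronger interaction.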

MOLT-4 = test: Growth inhibition of human MOLT4 cells after 48 hrs by MTT assay; assay type: functional; conditions: MOLT-4, 48 h; procedure, shortened: as §1
[21] = Chemical stability of compound in hydrochloric acid buffer at pH 1.2 assessed as parent compound remaining at 120 ug/ml after 24 hrs by HPLC method; assay type: physicochemical; conditions: read-out: Stability
[22] = tested on: alpha-1 acid glycoprotein; test: Binding affinity to alpha-1 acid glycoprotein (unknown origin); assay type: ADME; conditions: human, read-out: PB (converted)
MIA PaCa-2 [23] = test: Induction of apoptosis in human MIAPaCa2 cells assessed as caspase-3 cleavage by Western blot method; assay type: functional, cell-based
Procedure, shortened: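 Lysate protein quantified against a BSA standard; 70 μg resolved by SDS-PAGE, transferred to PVDF overnight at 4 °C, 30 V; blocked 1 h in 5% nonfat milk/TBST; primary antibodies 2–4 h, HRP anti-mouse secondary 1 h; ECL detection on X-ray film.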

CYP3A4 = CYP3A4 (Homo sapiens, UniProt P08684); test: Inhibition of human CYP3A4 at 2 uM using fluorogenic substrate after 30 mins by fluorometric method relative to control; assay type: ADME; conditions: probe fluorogenic substrate
[24] = biological target: PRKCE (protein kinase C epsilon) (Homo sapiens, UniProt Q02156); test: Inhibition of partial length wild type human PRKCE expressed in mammalian expression system at 0.5 uM by KINOMEscan method relative to control; procedure, shortened: as §3
[25] = Thermodynamic equilibrium solubility of compound in SGF at pH 1.2 after 5 hrs by shake flask method; assay type: physicochemical; conditions: read-out: Therm_solubility
CDK9/Cyclin K = CDK9/Cyclin K (Homo sapiens, UniProt P50750); test: Inhibition of CDK9/cyclin K (unknown origin) after 30 mins in presence of [33P]-gamma-ATP by filter binding assay; assay type: protein-complex assay
Liver [26] = test: Drug uptake in Sprague-Dawley rat liver at 30 mg/kg, po after 8 hrs; assay type: ADME, organism-based; conditions: in vivo

Sequence of PRKCE (protein kinase C epsilon) (Q02156 whole entry): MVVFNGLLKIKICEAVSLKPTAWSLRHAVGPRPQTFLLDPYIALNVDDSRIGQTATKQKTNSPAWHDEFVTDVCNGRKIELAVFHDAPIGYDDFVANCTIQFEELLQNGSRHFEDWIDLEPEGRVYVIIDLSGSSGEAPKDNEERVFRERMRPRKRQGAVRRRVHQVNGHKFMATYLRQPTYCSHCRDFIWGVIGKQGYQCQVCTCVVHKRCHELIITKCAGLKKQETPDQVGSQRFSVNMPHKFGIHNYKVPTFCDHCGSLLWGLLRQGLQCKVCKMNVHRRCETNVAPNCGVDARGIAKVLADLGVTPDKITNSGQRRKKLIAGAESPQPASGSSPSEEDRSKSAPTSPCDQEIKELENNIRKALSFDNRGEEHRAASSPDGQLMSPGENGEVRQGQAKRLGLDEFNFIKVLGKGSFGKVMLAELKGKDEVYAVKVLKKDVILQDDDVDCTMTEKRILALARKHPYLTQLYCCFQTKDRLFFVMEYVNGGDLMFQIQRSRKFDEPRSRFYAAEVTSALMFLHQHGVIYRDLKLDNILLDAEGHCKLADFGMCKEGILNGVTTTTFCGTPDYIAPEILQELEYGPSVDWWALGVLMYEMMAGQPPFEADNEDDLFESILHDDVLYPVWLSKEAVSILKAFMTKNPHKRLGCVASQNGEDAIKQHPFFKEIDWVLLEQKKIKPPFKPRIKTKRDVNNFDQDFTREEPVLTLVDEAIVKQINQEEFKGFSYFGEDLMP
Sequence of CYP3A4 (P08684 whole entry): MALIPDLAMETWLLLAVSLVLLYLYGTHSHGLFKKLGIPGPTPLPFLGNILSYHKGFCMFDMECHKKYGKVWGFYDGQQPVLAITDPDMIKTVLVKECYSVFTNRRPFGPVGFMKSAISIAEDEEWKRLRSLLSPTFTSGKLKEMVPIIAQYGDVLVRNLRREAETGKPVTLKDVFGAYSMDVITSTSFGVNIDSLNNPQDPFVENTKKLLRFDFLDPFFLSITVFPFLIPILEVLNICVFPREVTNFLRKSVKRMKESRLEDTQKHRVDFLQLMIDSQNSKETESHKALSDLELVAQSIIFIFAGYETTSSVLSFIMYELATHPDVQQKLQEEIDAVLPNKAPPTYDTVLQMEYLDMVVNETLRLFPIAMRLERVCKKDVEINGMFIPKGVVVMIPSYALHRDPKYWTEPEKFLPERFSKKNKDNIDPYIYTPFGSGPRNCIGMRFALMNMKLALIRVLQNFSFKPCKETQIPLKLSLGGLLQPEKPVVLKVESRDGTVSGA
Sequence of Cytochrome P450 2C9 (P11712 whole entry): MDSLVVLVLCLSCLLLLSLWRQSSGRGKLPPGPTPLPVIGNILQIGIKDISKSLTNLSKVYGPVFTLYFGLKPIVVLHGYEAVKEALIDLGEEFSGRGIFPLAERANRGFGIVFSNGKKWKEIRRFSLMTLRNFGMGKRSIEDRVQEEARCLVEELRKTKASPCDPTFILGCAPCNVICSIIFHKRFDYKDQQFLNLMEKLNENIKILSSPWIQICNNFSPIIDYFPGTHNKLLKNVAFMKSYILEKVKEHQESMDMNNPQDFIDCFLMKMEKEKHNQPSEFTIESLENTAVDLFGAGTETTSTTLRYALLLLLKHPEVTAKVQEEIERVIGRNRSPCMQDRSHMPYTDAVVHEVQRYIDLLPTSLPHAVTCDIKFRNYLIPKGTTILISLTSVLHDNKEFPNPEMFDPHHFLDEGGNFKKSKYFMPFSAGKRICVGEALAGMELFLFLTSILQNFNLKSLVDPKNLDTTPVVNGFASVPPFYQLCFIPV
Sequence of Cytochrome P450 2D6 (P10635 whole entry): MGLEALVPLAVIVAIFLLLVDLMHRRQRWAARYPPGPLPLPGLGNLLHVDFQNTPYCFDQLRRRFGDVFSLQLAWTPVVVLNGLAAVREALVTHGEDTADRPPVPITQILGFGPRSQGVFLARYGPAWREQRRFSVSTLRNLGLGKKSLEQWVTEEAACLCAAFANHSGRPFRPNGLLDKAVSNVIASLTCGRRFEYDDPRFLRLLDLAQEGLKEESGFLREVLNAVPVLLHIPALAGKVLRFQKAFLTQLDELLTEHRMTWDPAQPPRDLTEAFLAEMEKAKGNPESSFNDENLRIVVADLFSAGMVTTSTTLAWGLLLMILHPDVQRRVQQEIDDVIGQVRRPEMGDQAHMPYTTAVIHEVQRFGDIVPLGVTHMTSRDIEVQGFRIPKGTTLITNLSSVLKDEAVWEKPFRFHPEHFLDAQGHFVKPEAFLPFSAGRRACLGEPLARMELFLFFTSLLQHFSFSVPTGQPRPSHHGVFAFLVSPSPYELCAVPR
Sequence of Cyclin-dependent kinase 5/CDK5 activator 1 (Q00535 whole entry): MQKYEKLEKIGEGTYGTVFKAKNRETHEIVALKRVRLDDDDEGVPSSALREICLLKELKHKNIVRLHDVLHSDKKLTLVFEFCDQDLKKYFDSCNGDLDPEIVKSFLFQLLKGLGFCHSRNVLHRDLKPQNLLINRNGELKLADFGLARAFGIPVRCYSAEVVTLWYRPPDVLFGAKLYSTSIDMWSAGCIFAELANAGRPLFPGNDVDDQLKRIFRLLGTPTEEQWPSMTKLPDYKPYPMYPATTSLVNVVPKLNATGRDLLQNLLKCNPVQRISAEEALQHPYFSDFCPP
Sequence of Cyclin-dependent kinase 5/CDK5 activator 1 (Q15078 whole entry, further chain): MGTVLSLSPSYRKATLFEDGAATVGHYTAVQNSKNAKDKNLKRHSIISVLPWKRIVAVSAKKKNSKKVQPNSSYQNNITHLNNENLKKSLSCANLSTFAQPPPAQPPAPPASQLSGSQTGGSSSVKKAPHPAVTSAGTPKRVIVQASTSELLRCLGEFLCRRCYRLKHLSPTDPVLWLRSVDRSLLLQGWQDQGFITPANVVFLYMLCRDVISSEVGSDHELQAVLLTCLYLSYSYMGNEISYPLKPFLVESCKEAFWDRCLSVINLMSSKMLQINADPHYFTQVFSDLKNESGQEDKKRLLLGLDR
Sequence of CDK9/Cyclin K (P50750 whole entry): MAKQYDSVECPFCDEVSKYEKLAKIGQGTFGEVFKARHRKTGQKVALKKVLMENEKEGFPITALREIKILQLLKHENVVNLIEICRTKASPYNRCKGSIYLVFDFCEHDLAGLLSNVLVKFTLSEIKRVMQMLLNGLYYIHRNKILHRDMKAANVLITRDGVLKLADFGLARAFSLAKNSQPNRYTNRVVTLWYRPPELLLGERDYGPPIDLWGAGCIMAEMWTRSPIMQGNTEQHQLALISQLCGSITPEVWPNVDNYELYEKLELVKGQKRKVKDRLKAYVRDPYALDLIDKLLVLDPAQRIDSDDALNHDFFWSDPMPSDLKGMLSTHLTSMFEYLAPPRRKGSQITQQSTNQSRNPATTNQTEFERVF
Sequence of CDK9/Cyclin K (O75909 whole entry, further chain): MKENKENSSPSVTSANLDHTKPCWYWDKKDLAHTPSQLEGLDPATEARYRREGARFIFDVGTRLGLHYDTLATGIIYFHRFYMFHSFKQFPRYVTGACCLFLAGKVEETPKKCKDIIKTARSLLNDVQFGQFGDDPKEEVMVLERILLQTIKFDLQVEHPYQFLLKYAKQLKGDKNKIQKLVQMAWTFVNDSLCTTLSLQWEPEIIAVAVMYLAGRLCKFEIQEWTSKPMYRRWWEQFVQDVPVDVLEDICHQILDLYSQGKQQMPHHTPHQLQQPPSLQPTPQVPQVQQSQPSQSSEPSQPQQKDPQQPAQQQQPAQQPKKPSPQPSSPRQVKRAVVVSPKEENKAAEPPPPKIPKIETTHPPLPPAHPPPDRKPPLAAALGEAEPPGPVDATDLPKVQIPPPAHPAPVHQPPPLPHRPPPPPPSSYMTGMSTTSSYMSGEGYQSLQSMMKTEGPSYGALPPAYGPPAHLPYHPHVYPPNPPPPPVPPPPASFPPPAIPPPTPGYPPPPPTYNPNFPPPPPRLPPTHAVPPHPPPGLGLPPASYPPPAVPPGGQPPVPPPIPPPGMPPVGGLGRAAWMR

Q: Which results are given for `CN1CC[C@H](c2c(O)cc(O)c3c(=O)cc(/C=C/c4c(Cl)cccc4Cl)oc23)[C@H](O)C1`?
A: logD [1]: 1.65; GI50 (A-431): 8 µM; remaining at 24 h, 120 ug/ml [2]: 100%; remaining at 24 h, 120 ug/ml [3]: 81%; GI50 (PANC-1): 4 µM; AUC(0-inf) [4]: 0.653 µM·h; inhibition in vivo at 100 mg/kg (Ehrlich): 39%; GI50 (MDA-MB-468): 4 µM; IC50 [5]: 0.0157 µM; Activity (PBL): Non-Toxic; Drug uptake (Lung): Active; Activity (Mus musculus [6]): Non-Toxic; Activity (Mus musculus [7]): Non-Toxic; Tmax [8]: 0.37 h; CLint (Liver [9]): 12 µL/min/mg; half-life [10]: 5.16 h; GI50 (HL-60): 0.9 µM; Tmax [11]: 1.75 h; TDI (Cytochrome P450 2D6): Not Active; Ratio [12]: 4; GI50 [13]: 2 µM; half-life at 3 µM [14]: 3.1 h; TGI (MIA PaCa-2 [15]): inactive; Cmax [16]: 3.62 µM; half-life at 3 µM [17]: 12.1 h; GI50 [18]: 1.2 µM; hepatocyte CLint at 3 µM [19]: 12.3 µL/min/1e6 cells; TDI (Cytochrome P450 2C9): Not Active; inhibition [20]: > 98%; GI50 (MOLT-4): 0.5 µM; remaining at 24 h, 120 ug/ml [21]: 100%; fraction unbound [22]: 0.017; Activity (MIA PaCa-2 [23]): Dose-dependent effect; inhibition at 0.5 h, 2 µM (CYP3A4): 40%; inhibition at 0.5 µM [24]: > 98%; solubility thermodynamic at 5 h [25]: 8.81 µg/mL (≈ 19.1 µM); IC50 (CDK9/Cyclin K): 0.412 µM; Drug uptake (Liver [26]): Active
